Laboratory results reported in ChEMBL document CHEMBL3872211, “4, 5-Dihydrooxazole-pyrazoline hybrids: Synthesis and their evaluation as potential antimalarial agents” (Eur J Med Chem, 2016).
Values after ≈ are worked out from the molar mass of the structure shown. Active and inactive are the calls of the source. The rule behind the calls is not given here.

Tests used:
Plasmodium falciparum [1] = experiment: Antimalarial activity against chloroquine-sensitive Plasmodium falciparum 3D7 infected in human red blood cells assessed as inhibition of schizont stage parasite growth measured after 24 hrs by giemsa staining based assay; assay type: functional, cell-based; conditions: 3D7, 24 h
Method in brief: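 Parasitized RBCs (2-3% parasitemia, 8% hematocrit) in RPMI 1640 with human AB+ serum were exposed to serial dilutions of test samples from 1 mg/ml stock. Incubation was 24 h at 37 °C under 90% N2/5% CO2/5% O2. Giemsa-stained smears were scored for schizonts (≥3 merozoites). IC50 was taken from dose-response curves by non-linear regression.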

[2] = Selectivity index, ratio of IC50 for cytotoxicity against African green monkey vero cells to IC50 for antimalarial activity against chloroquine-resistant Plasmodium falciparum RKL9 infected in human red blood cells; assay type: toxicity, cell-based; conditions: read-out: Ratio IC50
Method in brief: (§1)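 SI = CC50/IC50. CC50 from Vero cells exposed 72 h to compound dilutions, MTT read-out (modified Mosmann method). Antimalarial IC50 from 24 h, 37 °C P. falciparum (3D7 or RKL9) RBC culture, Giemsa schizont counts, non-linear regression.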

Plasmodium falciparum [3] = experiment: Antimalarial activity against chloroquine-resistant Plasmodium falciparum RKL9 infected in human red blood cells assessed as inhibition of schizont stage parasite growth measured after 24 hrs by giemsa staining based assay; assay type: functional, cell-based; conditions: RKL9, 24 h
Method in brief: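 P. falciparum RKL9 parasitized RBCs at 2-3% parasitemia, 8% hematocrit in RPMI 1640 with human AB+ serum. Exposed to serial dilutions of test samples, 24 h at 37 °C under 90% N2/5% CO2/5% O2. Giemsa-stained smears; schizonts (≥3 merozoites) counted; IC50 by non-linear regression of dose-response curves.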

[4] = Resistance index, ratio of IC50 for chloroquine-resistant Plasmodium falciparum RKL9 infected in human RBC to IC50 for chloroquine-sensitive Plasmodium falciparum 3D7 infected in human red blood cells; assay type: functional
Method in brief: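 Ratio of IC50 vs RKL9 to IC50 vs 3D7. Both from 24 h, 37 °C culture in RBCs (2-3% parasitemia, 8% hematocrit, RPMI 1640 plus human AB+ serum, 90% N2/5% CO2/5% O2), Giemsa smear schizont counts, non-linear regression.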

[5] = Selectivity index, ratio of IC50 for cytotoxicity against African green monkey vero cells to IC50 for antimalarial activity against chloroquine-sensitive Plasmodium falciparum 3D7 infected in human red blood cells; assay type: toxicity, cell-based; conditions: read-out: Ratio IC50; method in brief: as §1
Plasmodium berghei [6] = experiment: Antimalarial activity against Plasmodium berghei NK65 infected in Swiss albino mouse assessed as mean survival days at 25 mg/kg, po administered 4 hrs post infection for 4 days measured up to 30 days (reference value: 7.2 days); assay type: functional
Heme [7] = experiment: Binding affinity to monomeric heme (unknown origin) assessed as association constant at pH 7.4 by UV-titration method
Method in brief: (§2)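 Hemin stock was 1.2 mM in DMSO. It was diluted into aqueous DMSO (40%) buffered with HEPES pH 7.4 (0.02 M), or with MES for the pH 5.6 run. The titrant (2 mM stock in DMSO) was added stepwise at 0-100 µM final, and the Soret band was read at 402 nm. Association constant (log K) was derived by titration.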

mu-oxodimeric heme [8] = experiment: Binding affinity to mu-oxodimeric heme (unknown origin) assessed as 1:1 stoichiometry for mu-oxodimeric heme-compound complex up to 100 uM at pH 5.8 by Job's plot analysis
Method in brief: (§3)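 Hemin stock was 10 mM in 0.1 M NaOH, sonicated 30 min, then diluted in 20 mM phosphate buffer pH 5.8 to give µ-oxodimeric heme. Compound from 2 mM DMSO stock was titrated in (0-100 µM) and absorbance followed at 362 nm. Log K was obtained by titration, and stoichiometry by molar-fraction Job's plot.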

Rattus norvegicus = experiment: Acute toxicity in Wistar rat assessed as inflammatory cells infiltration in periportal area of liver at <300 mg/kg, po measured after 14 days; assay type: organism-based; conditions: in vivo, 336 h
Heme [9] = experiment: Binding affinity to monomeric heme assessed as 1:1 stoichiometry for heme-compound complex up to 100 uM at pH 7.4 by Job's plot analysis
Method in brief: (§4)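 Monomeric hemin was prepared in 40% DMSO with 0.02 M HEPES (pH 7.4) or 0.02 M MES (pH 5.6). Absorbance was monitored at 402 nm. Complex stoichiometry was determined by a molar-fraction Job's plot.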

mu-oxodimeric heme [10] = experiment: Binding affinity to mu-oxodimeric heme (unknown origin) assessed as association constant at pH 5.8 by UV-titration method; method in brief: as §3
Heme [11] = experiment: Binding affinity to monomeric heme assessed as 1:1 stoichiometry for heme-compound complex up to 100 uM at pH 5.6 by Job's plot analysis; method in brief: as §4
Plasmodium berghei [12] = experiment: Antimalarial activity against Plasmodium berghei NK65 infected in Swiss albino mouse assessed as mean survival days at 50 mg/kg, po administered 4 hrs post infection for 4 days measured up to 30 days (Rvb= 7.2 days); assay type: functional
Plasmodium berghei [13] = experiment: Antimalarial activity against Plasmodium berghei NK65 infected in Swiss albino mouse assessed as reduction in parasitemia at 50 mg/kg, po administered 4 hrs post infection for 4 days measured on day 4 post infection by giemsa staining based microscopic method; assay type: functional; set-up: scale not given: the % may be the effect or the level left
Method in brief: (§5)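 Peters 4-day suppressive test: female Swiss albino mice (20-25 g), groups of five, infected ip with about 10-15% P. berghei NK65-parasitized erythrocytes from a donor mouse. Oral dosing began 4 h later and was given on days 0-3. Vehicle-only group served as negative control. On day 4, tail-vein smears were methanol-fixed, Giemsa-stained and read at 1000×. % suppression was calculated against the negative control.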

Plasmodium berghei [14] = experiment: Antimalarial activity against Plasmodium berghei NK65 infected in Swiss albino mouse assessed as reduction in parasitemia at 25 mg/kg, po administered 4 hrs post infection for 4 days measured on day 4 post infection by giemsa staining based microscopic method; assay type: functional; set-up: scale not given: the % may be the effect or the level left; method in brief: as §5
Heme [15] = experiment: Binding affinity to monomeric heme (unknown origin) assessed as association constant at pH 5.6 by UV-titration method; method in brief: as §2

O=C(/C=C/c1ccc2c(c1)OCCO2)c1ccc(OCC2=NCCO2)cc1
IC50 (Plasmodium falciparum [1]): 4.23 µg/mL (≈ 11.6 µM)

Clc1ccc(C2CC(c3ccc(OCC4=NCCO4)cc3)=NN2c2ccccc2)cc1 (centres undefined)
IC50 (Plasmodium falciparum [1]): 0.477 µg/mL (≈ 1.1 µM) | selectivity ratio [2]: 7.1 | IC50 (Plasmodium falciparum [3]): 1.57 µg/mL (≈ 3.64 µM) | Ratio IC50 [4]: 3.29 | selectivity ratio [5]: 23.3

O=C(/C=C/c1cccc(O)c1)c1ccc(OCC2=NCCO2)cc1
IC50 (Plasmodium falciparum [1]): 0.515 µg/mL (≈ 1.59 µM) | selectivity ratio [2]: 7.7 | IC50 (Plasmodium falciparum [3]): 1.57 µg/mL (≈ 4.86 µM) | Ratio IC50 [4]: 3.05 | selectivity ratio [5]: 23.6

COc1cccc(C2CC(c3ccc(OCC4=NCCO4)cc3)=NN2c2ccc(S(N)(=O)=O)cc2)c1 (centres undefined)
IC50 (Plasmodium falciparum [1]): 0.413 µg/mL (≈ 0.815 µM) | selectivity ratio [2]: 8.1 | IC50 (Plasmodium falciparum [3]): 0.936 µg/mL (≈ 1.85 µM) | Ratio IC50 [4]: 2.27 | selectivity ratio [5]: 18.4

CC(=O)c1ccc(OCC2=NCCO2)cc1
IC50 (Plasmodium falciparum [1]): 0.737 µg/mL (≈ 3.36 µM)

COc1cccc(/C=C/C(=O)c2ccc(OCC3=NCCO3)cc2)c1
IC50 (Plasmodium falciparum [1]): 1.82 µg/mL (≈ 5.4 µM)

COc1ccc(C2CC(c3ccc(OCC4=NCCO4)cc3)=NN2c2ccccc2)cc1 (centres undefined)
IC50 (Plasmodium falciparum [1]): 0.545 µg/mL (≈ 1.27 µM) | selectivity ratio [2]: 10.5 | IC50 (Plasmodium falciparum [3]): 1.57 µg/mL (≈ 3.67 µM) | Ratio IC50 [4]: 2.88 | selectivity ratio [5]: 30.4

COc1ccc(C2CC(c3ccc(OCC4=NCCO4)cc3)=NN2)cc1 (centres undefined)
IC50 (Plasmodium falciparum [1]): 1.03 µg/mL (≈ 2.94 µM)

O=C(/C=C/c1ccc(Cl)cc1)c1ccc(OCC2=NCCO2)cc1
IC50 (Plasmodium falciparum [1]): 0.557 µg/mL (≈ 1.63 µM) | selectivity ratio [2]: 7.8 | IC50 (Plasmodium falciparum [3]): 1.82 µg/mL (≈ 5.33 µM) | Ratio IC50 [4]: 3.27 | selectivity ratio [5]: 25.5

COc1ccc(C2CC(c3ccc(OCC4=NCCO4)cc3)=NN2c2ccc(S(N)(=O)=O)cc2)cc1 (centres undefined)
MSD (Plasmodium berghei [6]): 11.4 days | log K (Heme [7]): 5.87 | IC50 (Plasmodium falciparum [1]): 0.322 µg/mL (≈ 0.636 µM) | Activity (mu-oxodimeric heme [8]): Active | Activity (Rattus norvegicus): Non-Toxic | Activity (Heme [9]): Active | log K (mu-oxodimeric heme [10]): 4.34 | Activity (Heme [11]): Active | selectivity ratio [2]: 5.5 | IC50 (Plasmodium falciparum [3]): 0.737 µg/mL (≈ 1.45 µM) | MSD (Plasmodium berghei [12]): 15.6 days | Activity (Plasmodium berghei [13]): 79.33% | Activity (Plasmodium berghei [14]): 63.89% | Ratio IC50 [4]: 2.29 | log K (Heme [15]): 4.98 | selectivity ratio [5]: 12.5

O=C(/C=C/c1ccc(O)cc1)c1ccc(OCC2=NCCO2)cc1
IC50 (Plasmodium falciparum [1]): 2.44 µg/mL (≈ 7.54 µM)

NS(=O)(=O)c1ccc(N2N=C(c3ccc(OCC4=NCCO4)cc3)CC2c2cccc(Cl)c2)cc1 (centres undefined)
IC50 (Plasmodium falciparum [1]): 0.552 µg/mL (≈ 1.08 µM) | selectivity ratio [2]: 8.7 | IC50 (Plasmodium falciparum [3]): 2.15 µg/mL (≈ 4.22 µM) | Ratio IC50 [4]: 3.9 | selectivity ratio [5]: 34.2

COc1ccc(/C=C/C(=O)c2ccc(OCC3=NCCO3)cc2)cc1
IC50 (Plasmodium falciparum [1]): 1.57 µg/mL (≈ 4.66 µM)

O=C(/C=C/c1ccc(F)cc1)c1ccc(OCC2=NCCO2)cc1
IC50 (Plasmodium falciparum [1]): 0.813 µg/mL (≈ 2.5 µM)

O=C(/C=C/c1ccccc1)c1ccc(OCC2=NCCO2)cc1
IC50 (Plasmodium falciparum [1]): 1.77 µg/mL (≈ 5.77 µM)
